# Experimental data reported in ChEMBL document CHEMBL1121422, “2,4-Diamino-5-benzylpyrimidines and analogues as antibacterial agents. 3. C-Benzylation of aminopyridines with phenolic Mannich bases. Synthesis of 1- and 3-deaza analogues of trimethoprim” (J Med Chem, 1980).
# Assays:
# [1] = Dissociation constant (pKa); format: physicochemical; conditions: read-out: Dissociation constant
# [2] = target: T1, Dihydrofolate reductase (Rattus norvegicus) (UniProt Q920D2); assay: Tested for inhibition of dihydrofolate reductase enzyme purified from rat liver at the highest concentration tested
# T1 sequence (whole entry): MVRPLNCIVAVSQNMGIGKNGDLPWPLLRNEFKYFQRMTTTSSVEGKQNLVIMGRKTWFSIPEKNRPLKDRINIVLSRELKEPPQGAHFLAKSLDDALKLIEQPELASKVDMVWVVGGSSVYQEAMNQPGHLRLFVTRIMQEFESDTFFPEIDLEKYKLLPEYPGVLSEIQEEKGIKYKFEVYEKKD
# How it was run: (§1)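 Enzyme partially purified from rat liver, assayed in phosphate buffer by the Baccanari method. Compound held 5 min with enzyme and buffer at 37 °C before NADPH, then FH2, started the reaction. Percent inhibition of reaction rate recorded at the highest concentration tested.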
# Dihydrofolate reductase = target: T2, Dihydrofolate reductase (Rattus norvegicus, UniProt Q920D2); assay: Inhibition of dihydrofolate reductase from rat liver […]; conditions: read-out: I50; how it was run: as §1
# T2 sequence (Q920D2 whole entry): T1 sequence (whole entry)
# [3] = target: T3, Dihydrofolate reductase (Escherichia coli) (UniProt P0ABQ4); assay: Tested for inhibition of dihydrofolate reductase enzyme purified from Escherichia coli […]
# T3 sequence (whole entry): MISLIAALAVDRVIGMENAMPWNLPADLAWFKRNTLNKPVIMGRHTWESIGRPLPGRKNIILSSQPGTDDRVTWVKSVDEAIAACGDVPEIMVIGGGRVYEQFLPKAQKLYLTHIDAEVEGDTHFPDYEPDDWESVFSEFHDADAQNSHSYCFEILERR
# How it was run: (§2)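 Affinity-column-purified E. coli enzyme in phosphate buffer (Baccanari method). Compound preincubated 5 min with enzyme and buffer at 37 °C. NADPH added, then FH2 to start the reaction. Value is percent inhibition of reaction rate at the highest concentration tested.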
# [4] = target: T1, Dihydrofolate reductase (Rattus norvegicus); assay: Tested for inhibition of dihydrofolate reductase enzyme purified from rat liver at a concentration of 1x 10 e6 M; how it was run: as §1
# [5] = target: T3, Dihydrofolate reductase (Escherichia coli); assay: (§3) Tested for inhibition of dihydrofolate reductase enzyme purified from Escherichia coli at a concentration of 1x 10 e6M; how it was run: as §2
# [6] = target: T3, Dihydrofolate reductase (Escherichia coli); assay: as §3; how it was run: as §2; remark: listed apart in the source
SMILES,pKa [1],inhibition [2] [%],IC50 (Dihydrofolate reductase) [mM],other results
Nc1ccnc(N)c1,9.25,–,–,–
COc1cc(CNc2ccnc(N)c2F)cc(OC)c1O,7.26,–,–,–
CCc1cc(Cc2ccc(N)nc2N)cc(CC)c1O,6.59,26,~40,–
Nc1cccc(N)n1,6.73,–,–,–
CCOC(=O)Nc1ccnc(C(N)=O)c1,3.32,–,–,–
CCOC(=O)Nc1ccnc(NC(=O)OCC)c1,5.04,–,–,–
COc1cc(Cc2cc(Cc3cc(OC)c(O)c(OC)c3)c(N)nc2N)cc(OC)c1O,6.69,–,24,inhibition [3]: 29%
COc1cc(Cc2c(N)ccnc2N)cc(OC)c1O,–,–,41,inhibition [3]: 26%
CC(C)c1cc(Cc2cnc(N)cc2N)cc(C(C)C)c1O,–,36,~27,–
COc1cc(CNc2ccnc(N)c2Br)cc(OC)c1O,7.33,–,–,–
COc1cc(Cc2cnc(N)cc2N)cc(OC)c1O,–,37,~10,–
Nc1ncc(Br)c(N)c1Br,5.5,–,–,–
CCc1cc(Cc2cc(Cc3cc(CC)c(O)c(CC)c3)c(N)nc2N)cc(CC)c1O,6.63,19,~1,–
COc1cc(Cc2cnc(N)c(F)c2N)cc(OC)c1O,7.15,32,~35,–
CC(C)c1cc(Cc2cnc(N)c(Br)c2N)cc(C(C)C)c1O,–,0,~23.7,–
Nc1ccnc(N)c1Br,7.44,–,–,–
COc1cc(CC2=CC(Cc3cc(OC)c(O)c(OC)c3)C(=O)N=C2N)cc(OC)c1O (centres undefined),1.51,–,14,–
COc1cc(CC2C=CC(N)=NC2=O)cc(OC)c1O (centres undefined),1.31,2.4,~1,inhibition [3]: 0%
COc1cc(Cc2cnc(N)cc2N)cc(OC)c1OC,9.03,–,–,inhibition [4]: 7%
COc1cc(CNc2cccc(N)n2)cc(OC)c1O,6.51,–,–,inhibition [5]: 29%; inhibition [6]: 25%; inhibition [4]: 0%
COc1cc(Cc2ccc(N)nc2N)cc(OC)c1O,6.6,34,~10,inhibition [3]: 0%
COc1cc(Cc2cnc(N)c(Br)c2N)cc(OC)c1O,7.2,21,~42,inhibition [3]: 11%
Nc1ccncc1 [DALFAMPRIDINE],9.25,–,–,–
